# Experimental data published in ChEMBL document CHEMBL3045743, “Synthesis and herbicidal activity of isoindoline-1,3-dione substituted benzoxazinone derivatives containing a carboxylic ester group” (J Agric Food Chem, 2009).
# What was measured:
# Abutilon theophrasti [1] = assay: Post-emergence herbicidal activity against Abutilon theophrasti (velvetleaf) assessed as growth inhibition at 75 g.a.i./ha applied at two-leaf stage measured after 15 days; assay type: functional; conditions: 360 h, read-out: GI
# How it was run: (§1)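 Pot-grown weeds sown 5 mm deep in greenhouse clay soil (pH 6.5, 1.7% organic matter, CEC 12.9 cmol/kg) at 22-25 °C. Stock diluted with water and sprayed post-emergence: dicots at 2-leaf stage, monocots at 1-leaf stage. Untreated and DMF solvent controls were included. % growth inhibition was scored visually versus untreated controls after 15 days. Triplicates averaged.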
# Digitaria sanguinalis [2] = assay: Pre-emergence herbicidal activity against Digitaria sanguinalis (hairy crabgrass) assessed as growth inhibition at 75 g.a.i./ha applied 24 hr after seeds were sown measured after 15 days; assay type: functional; conditions: read-out: GI
# How it was run: (§2)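 Weeds sown 5 mm deep in pots of greenhouse clay soil (pH 6.5, 37.5% clay, CEC 12.9 cmol/kg) and grown at 22-25 °C. Water-diluted formulation was applied pre-emergence 24 h after sowing. Untreated and DMF solvent controls were included. Growth inhibition was visually rated in % against untreated controls after 15 days, as the mean of triplicates.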
# Abutilon theophrasti [3] = assay: Pre-emergence herbicidal activity against Abutilon theophrasti (velvetleaf) assessed as growth inhibition at 75 g.a.i./ha applied 24 hr after seeds were sown measured after 15 days; assay type: functional; conditions: read-out: GI; how it was run: as §2
# Arachis hypogaea [4] = assay: Phytotoxicity against Arachis hypogaea (peanut) assessed as growth inhibition at 37.5 g.a.i/ha pre-emergent application measured after 15 days by greenhouse crop selectivity assay; assay type: organism-based; conditions: in vivo, other, 360 h
# How it was run: (§3)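 Pre-emergence greenhouse crop selectivity test on pot-grown plants in clay soil (pH 6.5, 1.7% organic matter, 37.5% clay, CEC 12.9 cmol/kg). Stock solutions were diluted with water and applied at 300, 150, 75 or 37.5 g a.i./ha, in triplicate. After 15 days, phytotoxicity was scored visually against untreated controls as % crop growth inhibition, averaged over the triplicates.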
# Zea mays [5] = assay: Phytotoxicity against Zea mays (maize) assessed as growth inhibition at 7.5 to 60 g.a.i/ha post-emergent application measured after 15 days by greenhouse crop selectivity assay; assay type: organism-based; conditions: in vivo, other, 360 h
# How it was run: (§4)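 Postemergence crop selectivity test on pot-grown plants in a greenhouse, in clay soil (pH 6.5, 1.7% organic matter, CEC 12.9 cmol/kg). Stock was diluted with water and sprayed at 60, 30, 15 or 7.5 g a.i./ha, in triplicate. Growth inhibition was rated visually against untreated controls after 15 days and given as the triplicate mean percentage.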
# Gossypium = assay: Phytotoxicity against Gossypium (cotton) assessed as growth inhibition at 7.5 to 60 g.a.i/ha post-emergent application measured after 15 days by greenhouse crop selectivity assay; assay type: organism-based; conditions: in vivo, other, 360 h; how it was run: as §4
# [6] = Phytotoxicity against Oryza sativa (rice) assessed as growth inhibition at 75 g.a.i/ha pre-emergent application measured after 15 days by greenhouse crop selectivity assay; assay type: organism-based, L.; conditions: in vivo, 75 g.a.i/ha, read-out: GI; how it was run: as §3
# Zea mays [7] = assay: Phytotoxicity against Zea mays (maize) assessed as growth inhibition at 37.5 g.a.i/ha pre-emergent application measured after 15 days by greenhouse crop selectivity assay; assay type: organism-based; conditions: in vivo, other, 360 h; how it was run: as §3
# Triticum aestivum = assay: Phytotoxicity against Triticum aestivum (wheat) assessed as growth inhibition at 37.5 g.a.i/ha pre-emergent application measured after 15 days by greenhouse crop selectivity assay; assay type: organism-based; conditions: in vivo, other, 360 h; how it was run: as §3
# Glycine max [8] = assay: Phytotoxicity against Glycine max (soybean) assessed as growth inhibition at 150 g.a.i/ha pre-emergent application measured after 15 days by greenhouse crop selectivity assay; assay type: organism-based; conditions: in vivo, other, 360 h; how it was run: as §3
# Glycine max [9] = assay: Phytotoxicity against Glycine max (soybean) assessed as growth inhibition at 75 g.a.i/ha pre-emergent application measured after 15 days by greenhouse crop selectivity assay; assay type: organism-based; conditions: in vivo, other, 360 h; how it was run: as §3
# Arachis hypogaea [10] = assay: Phytotoxicity against Arachis hypogaea (peanut) assessed as growth inhibition at 75 g.a.i/ha pre-emergent application measured after 15 days by greenhouse crop selectivity assay; assay type: organism-based; conditions: in vivo, other, 360 h; how it was run: as §3
# Amaranthus spinosus [11] = assay: Post-emergence herbicidal activity against Amaranthus spinosus assessed as growth inhibition at 7.5 g.a.i./ha applied at two-leaf stage measured after 15 days; assay type: functional; conditions: 360 h, read-out: GI; how it was run: as §1
# Abutilon theophrasti [12] = assay: Post-emergence herbicidal activity against Abutilon theophrasti (velvetleaf) assessed as growth inhibition at 7.5 g.a.i./ha applied at two-leaf stage measured after 15 days; assay type: functional; conditions: 360 h, read-out: GI; how it was run: as §1
# Echinochloa crus-galli [13] = assay: Pre-emergence herbicidal activity against Echinochloa crus-galli (barnyard grass) assessed as growth inhibition at 7.5 g.a.i./ha applied 24 hr after seeds were sown measured after 15 days; assay type: functional; conditions: read-out: GI; how it was run: as §2
# Digitaria sanguinalis [14] = assay: Pre-emergence herbicidal activity against Digitaria sanguinalis (hairy crabgrass) assessed as growth inhibition at 7.5 g.a.i./ha applied 24 hr after seeds were sown measured after 15 days; assay type: functional; conditions: read-out: GI; how it was run: as §2
# Echinochloa crus-galli [15] = assay: Post-emergence herbicidal activity against Echinochloa crus-galli (barnyard grass) assessed as growth inhibition at 75 g.a.i./ha applied at one-leaf stage measured after 15 days; assay type: functional; conditions: 360 h, read-out: GI; how it was run: as §1
# Amaranthus spinosus [16] = assay: Post-emergence herbicidal activity against Amaranthus spinosus assessed as growth inhibition at 37.5 g.a.i./ha applied at two-leaf stage measured after 15 days; assay type: functional; conditions: 360 h, read-out: GI; how it was run: as §1
# Digitaria sanguinalis [17] = assay: Pre-emergence herbicidal activity against Digitaria sanguinalis (hairy crabgrass) assessed as growth inhibition at 37.5 g.a.i./ha applied 24 hr after seeds were sown measured after 15 days; assay type: functional; conditions: read-out: GI; how it was run: as §2
# Abutilon theophrasti [18] = assay: Pre-emergence herbicidal activity against Abutilon theophrasti (velvetleaf) assessed as growth inhibition at 37.5 g.a.i./ha applied 24 hr after seeds were sown measured after 15 days; assay type: functional; conditions: read-out: GI; how it was run: as §2
# Setaria viridis = assay: Post-emergence herbicidal activity against Setaria viridis (green foxtail) assessed as growth inhibition at 15 g.a.i./ha applied at one-leaf stage measured after 15 days; assay type: functional; conditions: 360 h, read-out: GI; how it was run: as §1
# Digitaria sanguinalis [19] = assay: Post-emergence herbicidal activity against Digitaria sanguinalis(hairy crabgrass) assessed as growth inhibition at 15 g.a.i./ha applied at one-leaf stage measured after 15 days; assay type: functional; conditions: 360 h, read-out: GI; how it was run: as §1
# Echinochloa crus-galli [20] = assay: Pre-emergence herbicidal activity against Echinochloa crus-galli (barnyard grass) assessed as growth inhibition at 15 g.a.i./ha applied 24 hr after seeds were sown measured after 15 days; assay type: functional; conditions: read-out: GI; how it was run: as §2
# Amaranthus spinosus [21] = assay: Pre-emergence herbicidal activity against Amaranthus spinosus assessed as growth inhibition at 15 g.a.i./ha applied 24 hr after seeds were sown measured after 15 days; assay type: functional; conditions: read-out: GI; how it was run: as §2
# Chenopodium album = assay: Post-emergence herbicidal activity against Chenopodium album assessed as growth inhibition at 75 g.a.i./ha applied at two-leaf stage measured after 15 days; assay type: functional; conditions: 360 h, read-out: GI; how it was run: as §1
# Arachis hypogaea [22] = assay: Phytotoxicity against Arachis hypogaea (peanut) assessed as growth inhibition at 7.5 to 60 g.a.i/ha post-emergent application measured after 15 days by greenhouse crop selectivity assay; assay type: organism-based; conditions: in vivo, other, 360 h; how it was run: as §4
# [23] = tested on: Brassica rapa subsp. oleifera; assay: Phytotoxicity against Brassica rapa subsp. oleifera assessed as growth inhibition at 75 g.a.i/ha pre-emergent application measured after 15 days by greenhouse crop selectivity assay; assay type: functional; conditions: pre-emergence, 360 h, read-out: GI
# How it was run: (§5)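 Pot-grown crop in greenhouse clay soil (pH 6.5, 1.7% organic matter, 37.5% clay, CEC 12.9 cmol/kg). Stock diluted with water and applied pre-emergence at 300, 150, 75 or 37.5 g a.i./ha. Cultivated 15 days, then phytotoxicity scored visually as % growth inhibition versus untreated controls. Triplicate treatments, averaged.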
# [24] = tested on: Brassica rapa subsp. oleifera; assay: Phytotoxicity against Brassica rapa subsp. oleifera assessed as growth inhibition at 150 g.a.i/ha pre-emergent application measured after 15 days by greenhouse crop selectivity assay; assay type: functional; conditions: pre-emergence, 360 h, read-out: GI; how it was run: as §5
Structure (SMILES),inhibition of growth at 75 g/ha (Abutilon theophrasti [1]),inhibition of growth at 75 g/ha (Digitaria sanguinalis [2]),inhibition of growth at 75 g/ha (Abutilon theophrasti [3]),growth inhibition (GI) (Arachis hypogaea [4]),Activity (Zea mays [5]),Activity (Gossypium),inhibition at 360 h [6],growth inhibition (GI) (Zea mays [7]),growth inhibition (GI) (Arachis hypogaea [10]),inhibition of growth at 7.5 g/ha (Amaranthus spinosus [11]),inhibition of growth at 7.5 g/ha (Abutilon theophrasti [12]),inhibition of growth at 7.5 g/ha (Echinochloa crus-galli [13]),inhibition of growth at 7.5 g/ha (Digitaria sanguinalis [14]),inhibition of growth at 75 g/ha (Echinochloa crus-galli [15]),inhibition of growth at 37.5 g/ha (Amaranthus spinosus [16]),inhibition of growth at 37.5 g/ha (Digitaria sanguinalis [17]),inhibition of growth at 37.5 g/ha (Abutilon theophrasti [18]),inhibition of growth at 15 g/ha (Setaria viridis),inhibition of growth at 15 g/ha (Digitaria sanguinalis [19]),inhibition of growth at 15 g/ha (Echinochloa crus-galli [20]),also measured
COC(=O)C(C)N1C(=O)C(C)Oc2cc(F)c(N3C(=O)C4=C(CCCC4)C3=O)cc21 (stereo not drawn),> 80%,> 80%,> 80%,Not Active,Toxic,Toxic,> 10%,Not Active,Not Active,100%,100%,0%,0%,> 80%,100%,50%,70%,50%,20%,10%,growth inhibition (GI) (Triticum aestivum): Not Active; growth inhibition (GI) (Glycine max [8]): Not Active; growth inhibition (GI) (Glycine max [9]): Not Active; inhibition of growth at 15 g/ha (Amaranthus spinosus [21]): 100%; inhibition of growth at 75 g/ha (Chenopodium album): > 80%; Activity (Arachis hypogaea [22]): Toxic; inhibition of growth at 75 g/ha [23]: > 10%; inhibition of growth at 150 g/ha [24]: > 10%
C#CCN1C(=O)COc2cc(F)c(N3C(=O)C4=C(CCCC4)C3=O)cc21 [FLUMIOXAZIN],> 80%,> 80%,> 80%,Not Active,Toxic,Toxic,> 10%,Not Active,Not Active,100%,100%,0%,0%,> 80%,100%,80%,100%,90%,90%,50%,inhibition of growth at 15 g/ha (Amaranthus spinosus [21]): 100%; inhibition of growth at 75 g/ha (Chenopodium album): > 80%; Activity (Arachis hypogaea [22]): Toxic; inhibition of growth at 75 g/ha [23]: > 10%; inhibition of growth at 150 g/ha [24]: > 10%
